High-throughput results: PubChem BioAssay, several laboratories
MrgX1 antagonist – antagonists of human MrgX1 receptor, primary screen, HEK293 cells, Fluo-4 calcium flux; Mas-related G-protein coupled receptor member X1 (Homo sapiens), Q96LB2; BAM8-22 antagonism; stronger effect = lower value; B-score at 10 µM; 1.3% of 310,000 active;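 active means calcium-response B-score plate-corrected more than 3 library SD below zero, starting fluorescence within 5 deviations, no agonist response on first addition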;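 further: peak minus trough fluorescence over baseline after final BAM8-22 challenge near maximal dose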
Target sequence (Q96LB2 whole entry, looked up): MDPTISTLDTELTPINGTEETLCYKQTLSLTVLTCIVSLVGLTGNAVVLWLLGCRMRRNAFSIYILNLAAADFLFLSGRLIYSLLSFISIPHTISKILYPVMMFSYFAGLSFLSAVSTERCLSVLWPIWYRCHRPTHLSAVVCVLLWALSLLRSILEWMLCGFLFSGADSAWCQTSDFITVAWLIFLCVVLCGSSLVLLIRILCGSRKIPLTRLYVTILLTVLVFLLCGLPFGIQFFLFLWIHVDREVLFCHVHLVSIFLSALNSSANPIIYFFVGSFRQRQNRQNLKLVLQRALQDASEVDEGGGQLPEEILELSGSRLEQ
RGS4 inh – RGS4 inhibitors, primary screen, cell-based, HEK293 M3R inducible RGS4, calcium flux; B-score at 10 µM; Fluo-4 calcium flux; stronger effect = higher value; triggered by carbachol at its EC20; Regulator of G-protein signaling 4 (Homo sapiens), P49798; 0.45% of 310,000 active;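 active means B-score, a plate-corrected calcium signal, over three deviations above library mean, with baseline fluorescence within five deviations of library mean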;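 further: RGS4 expression induced by doxycycline in cells with stable M3 receptor; B-score is computed from the integrated fluorescence ratio over baseline after carbachol; higher B-score means a larger calcium signal and so more RGS4 inhibition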
Target sequence (P49798 whole entry, looked up): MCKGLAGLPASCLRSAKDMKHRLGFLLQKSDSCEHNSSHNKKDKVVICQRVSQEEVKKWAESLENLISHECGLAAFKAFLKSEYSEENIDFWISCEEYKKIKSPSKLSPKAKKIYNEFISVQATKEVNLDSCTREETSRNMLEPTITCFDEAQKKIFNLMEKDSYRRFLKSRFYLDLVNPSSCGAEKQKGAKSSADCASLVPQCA
Lipid droplet – inhibitors of hepatocyte lipid droplet formation, primary screen, imaging, high-throughput imaging, BODIPY stain. AML12 mouse hepatocytes, oleate lipid droplets. inhibition, % at 6.5 µM. 0.4% of 240,000 active;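 active means lipid droplet intensity inhibited by at least 50%, with more than 500 cells counted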
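Material – AML12 mouse liver cells · Also added – oleate loading, 100 µM · Compound dosing – 6.5 µM single-point dosing · Times – overnight treatment with compound plus oleate · Measured by – fluorescence imaging, 20x objective, two fields per well · Read-out – percent inhibition of filter-corrected integrated lipid droplet intensity per well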
MrgX1 ag – agonists of human MrgX1 receptor, primary screen, HEK293 cells, Fluo-4 calcium flux | 0.44% of 310,000 active | Fluo-4 calcium fluorescence, agonist mode; stronger effect = higher value | Mas-related G-protein coupled receptor member X1 (Homo sapiens), Q96LB2 | B-score at 10 µM;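 active means calcium response B-score plate-corrected fluorescence ratio at least 3 library SD, with starting fluorescence B-score inside 5 SD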
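Test system: HEK293 cells stably expressing human MrgX1 receptor; amount: 15,000 cells per well; doses: compound delivered in addition one of three; times: overnight plating before 1 h dye loading; detection: Fluo-4 NW calcium-flux fluorescence, kinetic read; read-out basis: B-scored fluorescence response ratio; controls: positive and negative controls per plate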
MrgX1 allo act – positive allosteric modulators of MrgX1, primary screen, HEK293 cells, Fluo-4 calcium flux. Mas-related G-protein coupled receptor member X1 (Homo sapiens), Q96LB2. FDSS; stronger effect = higher value. B-score at 10 µM. 0.63% of 310,000 active;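 active means plate-corrected calcium response at least 3 library SD above typical, normal starting fluorescence, not activating the receptor alone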;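 further: compound read alongside a low EC10 to EC30 dose of BAM8-22 agonist; peak minus trough fluorescence over baseline measured at the second addition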
RGS4 act – RGS4 potentiators or activators, primary screen, cell-based, HEK293 M3R inducible RGS4, calcium flux; carbachol calcium flux Fluo4; stronger effect = lower value; B-score at 10 µM; 0.92% of 310,000 active; AID 463111, 2010;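 active means B-score of the integrated calcium signal more than 4 SD below the library mean, with starting fluorescence not abnormally high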;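 further: negative B-score means reduced calcium response which marks RGS4 activation or potentiation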
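Material: Inducible-RGS4 HEK293 cells carrying M3 receptor; also added: carbachol at ECmax as muscarinic agonist stimulus; incubation: compound preincubation 20 min at room temperature before agonist; signal: Fluo4-AM (2 µM) calcium-flux fluorescence, kinetic read; measure: integrated calcium ratio converted to B score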
RGS4 act valid – reduced carbachol calcium response, RGS4-induced M3R cells, confirmation, RGS4 activator project, cell-based, HEK293 M3R/RGS4 inducible, calcium flux, duplicate | AID 602282, 2012 | inhibition, % at 10 µM | carbachol calcium flux Fluo4 | shares compounds with RGS4 act | 89% of 1,100 active;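 active means inhibition above 3 SD of the buffer control wells, cut at about 41% in these data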;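 further: signal is the integrated peak-minus-minimum Fluo4 fluorescence over baseline ratio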
RGS4 act ctr – activity in cells without induced RGS4 expression | HEK293 M3R non-induced RGS4, Fluo4 calcium flux; after carbachol challenge at its EC90 | shares compounds with RGS4 act | 82% of 1,100 active | inhibition, % at 10 µM;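 active means inhibition exceeding 3 SD of buffer-only control wells, cut at about 26% in these data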;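 further: percent drop in integrated peak-minus-baseline over baseline Fluo4 ratio after carbachol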
Active calls of the source: *; i = inactive; . = no result shown. Hits are enriched below; roughly 3.8% of the tested compounds scored in any of these assays.

SMILES	MrgX1 antagonist	RGS4 inh	Lipid droplet	MrgX1 ag	MrgX1 allo act	RGS4 act	RGS4 act valid	RGS4 act ctr
CCN(CC)CCCOC(=O)C(c1ccccc1)c1ccccc1	-6.2*	i	0	i	i	-10*	94*	94*
Cc1ccc2oc(=O)c3cc(C(=O)NCCCN4CCc5ccccc5C4)sc3c2c1	i	i	-5	i	i	-7.7*	51*	84*
CCCC(=O)Nc1nc(-c2ccc(OC)cc2)cs1	i	i	1	i	i	i	.	.
Cc1cc(C)c(S(=O)(=O)n2ccc3ccccc32)c(C)c1	i	i	.	i	i	-9.5*	76*	29*
CCSc1nnc(NC(=O)CSc2nnc(CNC(=O)c3ccc(OC)c(OC)c3)o2)s1	i	i	16	i	i	i	.	.
CC(C)c1ccc(CN2CCC(Oc3ccc(C(=O)N4CCCC4)cc3)CC2)cc1	i	i	-10	i	i	-9.1*	92*	63*
COc1ccc(C(=O)c2sc3nc(C)cc(-c4cccs4)c3c2N)cc1	.	i	-10	.	.	i	.	.
CN(CC/C=C1/c2ccccc2CSc2ccccc21)CCCO	i	i	4	i	i	-9.5*	91*	65*
CCc1nnc(NS(=O)(=O)c2ccc(NC(=O)c3cccc(OC)c3)cc2)s1	i	i	9	i	i	i	.	.
CCOC(=O)C1=C(C)N2C(=C(C#N)[C@@H]1c1ccc(C(=O)OC)cc1)SC[C@@]2(O)C(C)(C)C	i	i	-20	i	i	-9.1*	59*	0
Cc1ccc(NC(=O)Cn2nc(-c3ccccc3Cl)ccc2=O)c(Br)c1	i	i	-13	i	i	i	.	.
CC1(CCc2ccccc2)NC(=O)N(CC(=O)Nc2ccc3c(c2)OCCO3)C1=O (configuration not stated)	i	i	-1	i	i	i	.	.
COc1ccc2c(C)c(CCC(=O)NCCCN3CCCC3=O)c(=O)oc2c1C	i	i	.	i	i	-8.9*	0	0
CN1CCN(C(=O)C2CCN(c3ncc(C(F)(F)F)cc3Cl)CC2)CC1	i	i	4	i	i	-12*	86*	41*
Cc1ccc(C(=O)N2CCN(c3ccc(NC(=O)COc4ccccc4C)cc3)CC2)cc1	i	i	7	i	i	-8.4*	61*	39*
COC(=O)C1=C(N)Oc2cc(C)n(Cc3cccnc3)c(=O)c2C1c1cc(OC)ccc1OC (configuration not stated)	i	i	.	i	i	i	.	.
CC(C)C(O)(CC#CCN1CCCC1)c1ccccc1 (configuration not stated)	i	i	4	i	i	-9.2*	92*	44*
O=c1ccc(-c2ccc([N+](=O)[O-])cc2)nn1-c1ccccc1	i	i	0	i	i	i	.	.
Cc1cccc(N2CCN(S(=O)(=O)c3cc(-c4cc(C)no4)ccc3C)CC2C)c1 (configuration not stated)	i	i	18	i	i	i	.	.
CC(C)(C#CCN1CCCCC1)OCCOC(c1ccccc1)c1ccccc1	i	i	0	i	i	-12*	93*	92*
O=C(NCC(=O)N1CCCCCC1)c1ccc(Br)cc1	i	i	17	i	i	i	.	.
CCOC(=O)c1cc(NC(=O)Cc2ccc(S(=O)(=O)N3CCOCC3)s2)cc(C(=O)OCC)c1	i	i	.	i	i	-8*	64*	36*
Cc1ccc(S(=O)(=O)N(C)CCCC(=O)NC(C)(C)C)cc1	i	i	16	i	i	i	.	.
CC1CCCN(CC(=O)Nc2ccc(S(=O)(=O)N3CCCC3)cc2)C1 (configuration not stated)	i	i	-3	i	i	-9.2*	85*	41*
COc1cccc2sc(=NC(=O)CS(=O)(=O)c3ccc(Cl)cc3)n(C)c12	i	i	.	i	i	i	.	.
SMILES	MrgX1 antagonist	RGS4 inh	Lipid droplet	MrgX1 ag	MrgX1 allo act	RGS4 act	RGS4 act valid	RGS4 act ctr
COc1ccc(CN(C)C(=O)c2ccc(NS(=O)(=O)c3ccc(F)cc3)cc2)c(OC)c1OC	i	i	18	i	i	i	.	.
O=C(CN(C(=O)c1csnn1)c1cccc(C(F)(F)F)c1)NC1CCCC1	i	i	-3	i	i	i	.	.
COc1ccc(-c2csc3ncnc(N4CCN(c5ccccc5Cl)CC4)c23)cc1	i	i	34	i	i	-8.6*	76*	84*
COCCNCC(=O)N1c2ccccc2Sc2ccccc21	i	i	-8	i	i	-9.5*	94*	41*
COc1ccc(OC)c2c1C(=O)C(Cl)=C(Cl)C2=O	i	i	10	i	i	-8.2*	80*	65*
N#Cc1c(N2CCN(C(=O)c3ccco3)CC2)nc(-c2ccccc2)c2c1CCCC2	i	i	.	i	i	-8.2*	91*	48*
Cc1ccc(/C=C/C(O)=C2/C(=O)N(C)C3(C)CC2c2ccccc2O3)cc1 (configuration not stated)	i	i	.	i	i	-8*	73*	84*
CCOC(=O)c1[nH]c2ccc(OC)cc2c1NC(=O)C(C)N1CCSCC1 (configuration not stated)	.	i	.	.	.	i	.	.
CCOC(=O)N1CCC(NC2CCCCCCC2)CC1	i	i	.	i	i	-8.1*	82*	0
COc1ccc(C2(c3ccc(OC)cc3)NC(=O)N(CC(=O)Nc3ccc(C(N)=O)cc3)C2=O)cc1	i	i	-10	i	i	i	.	.
CC(OC(=O)CCc1c[nH]c2ccccc12)C(=O)c1ccccc1 (configuration not stated)	i	i	2	i	i	i	.	.
